Test results from ChEMBL document CHEMBL1123328, “Catechol estrogens of the 1,1,2-triphenylbut-1-ene type: relationship between structure, estradiol receptor affinity, estrogenic and antiestrogenic properties, and mammary tumor inhibiting activities” (1986).

Experiments:
[1] = test system: Mus musculus; assay: (§1) In vivo inhibition of hormone-dependent MXT mammary tumor in mice; format: functional
Outline: (§2)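 MXT tumor pieces (~2 mm3) implanted sc into female 8-week-old BDF1 mice, randomized into groups of 10. From day 1 after transplant, compound in olive oil given sc 3 times weekly (equimolar doses) for 6 weeks. Tumors excised and weighed. T/C % = treated/solvent-control tumor weight × 100 (mean of 10); uterus T/C also recorded.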

[2] = target: T1, Estrogen receptor (Mus musculus) (UniProt O08537+P19785); assay: […] estrogenic effect in immature mice at 500 ug; format: functional
T1 sequence (O08537 whole entry, looked up): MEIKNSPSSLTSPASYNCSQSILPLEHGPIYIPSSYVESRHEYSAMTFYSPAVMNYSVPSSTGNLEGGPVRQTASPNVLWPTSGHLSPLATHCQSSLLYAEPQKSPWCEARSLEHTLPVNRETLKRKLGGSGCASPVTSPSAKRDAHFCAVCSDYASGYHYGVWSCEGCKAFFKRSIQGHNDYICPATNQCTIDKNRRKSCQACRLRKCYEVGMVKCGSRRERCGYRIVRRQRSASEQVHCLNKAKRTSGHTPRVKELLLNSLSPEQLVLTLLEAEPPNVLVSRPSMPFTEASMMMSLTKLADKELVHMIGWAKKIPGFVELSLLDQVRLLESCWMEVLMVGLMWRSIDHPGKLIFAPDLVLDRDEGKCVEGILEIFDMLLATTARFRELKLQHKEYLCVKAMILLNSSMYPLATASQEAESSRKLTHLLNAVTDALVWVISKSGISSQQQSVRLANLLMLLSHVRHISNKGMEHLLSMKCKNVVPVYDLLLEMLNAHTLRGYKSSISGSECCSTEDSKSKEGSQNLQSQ
T1 sequence (P19785 whole entry, looked up): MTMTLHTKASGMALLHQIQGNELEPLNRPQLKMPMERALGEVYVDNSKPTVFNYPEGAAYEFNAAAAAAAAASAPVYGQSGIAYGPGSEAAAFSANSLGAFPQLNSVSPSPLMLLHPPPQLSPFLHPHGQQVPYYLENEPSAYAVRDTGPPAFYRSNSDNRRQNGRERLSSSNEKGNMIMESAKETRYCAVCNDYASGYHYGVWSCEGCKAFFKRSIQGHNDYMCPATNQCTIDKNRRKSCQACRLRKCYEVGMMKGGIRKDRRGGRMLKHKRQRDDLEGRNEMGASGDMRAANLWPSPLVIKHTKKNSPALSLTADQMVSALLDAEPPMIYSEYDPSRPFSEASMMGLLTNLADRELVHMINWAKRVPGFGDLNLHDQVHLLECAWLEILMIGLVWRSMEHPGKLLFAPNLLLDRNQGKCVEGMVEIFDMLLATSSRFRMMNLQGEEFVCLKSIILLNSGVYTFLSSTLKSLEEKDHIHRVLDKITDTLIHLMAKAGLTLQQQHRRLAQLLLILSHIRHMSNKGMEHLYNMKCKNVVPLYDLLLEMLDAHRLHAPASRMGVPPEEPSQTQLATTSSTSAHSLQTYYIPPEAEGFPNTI
Outline: (§3)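 Uterotrophic assay in immature female NMRI mice (10–12 g at start; 10 per group). Test compound in olive oil given sc daily for three consecutive days. Uteri removed 24 h after the last injection, fixed in Bouin's solution, dried and weighed. Estrogenic effect read as stimulation of uterine growth.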

[3] = test system: Mus musculus; assay: as §1; format: functional; outline: as §2; remark: listed apart in the source
[4] = target: T1, Estrogen receptor (Mus musculus); assay: In vivo anti-estrogenic effect in immature mice at 100 ug; format: functional, organism-based
Outline: (§4)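 Antiuterotrophic assay in immature female NMRI mice (10–12 g; 10 per group) with estrone-stimulated uterine growth. Test compound in olive oil given sc daily for 3 consecutive days. Uteri taken 24 h after the final dose, Bouin-fixed, dried and weighed. Antiestrogenic effect measured as inhibition of the estrone-driven uterine growth.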

[5] = target: T1, Estrogen receptor (Mus musculus); assay: […] estrogenic effect in immature mice at 1 ug; format: functional; outline: as §3
[6] = target: T1, Estrogen receptor (Mus musculus); assay: In vivo anti-estrogenic effect in immature mice at 0.5 ug; format: functional, organism-based; outline: as §4
[7] = target: T1, Estrogen receptor (Mus musculus); assay: In vivo anti-estrogenic effect in immature mice at 5 ug; format: functional, organism-based; outline: as §4

estrogenic effect [2] | inhibition [4] | inhibition [5] | inhibition [6] | inhibition [7] | SMILES | T/C [1] | T/C [3]
77% | – | – | – | – | CC/C(=C(\c1ccccc1)c1ccc(OC(C)=O)c(OC(C)=O)c1)c1ccc(OC(C)=O)c(OC(C)=O)c1 | 90% | 75%
– | 61% | – | – | – | CCC(=C(c1ccc(OC(C)=O)cc1)c1ccc(OC(C)=O)c(OC(C)=O)c1)c1ccccc1 | – | –
– | – | 18% | – | – | CCC(=C(c1ccccc1)c1ccccc1)c1ccc(OC(C)=O)c(OC(C)=O)c1 | 115% | 9%
66% | – | – | – | – | CC/C(=C(/c1ccccc1)c1ccc(OC(C)=O)c(OC(C)=O)c1)c1ccccc1 | 106% | 17%
67% | – | – | – | – | CC/C(=C(/c1ccccc1)c1ccc(OC(C)=O)c(OC(C)=O)c1)c1ccc(OC(C)=O)c(OC(C)=O)c1 | 99% | 84%
61% | – | – | – | – | CC/C(=C(/c1ccccc1)c1cccc(OC(C)=O)c1)c1ccc(OC(C)=O)c(OC(C)=O)c1 | 123% | 2%
– | – | – | 0% | – | CC/C(=C(/c1ccc(OC(C)=O)cc1)c1ccc(OC(C)=O)c(OC(C)=O)c1)c1ccccc1 | 99% | 44%
63% | – | – | – | 53% | CC/C(=C(\c1ccccc1)c1cccc(OC(C)=O)c1)c1ccc(OC(C)=O)c(OC(C)=O)c1 | 87% | 30%
– | – | – | 38% | – | CC/C(=C(\c1ccc(OC(C)=O)cc1)c1ccc(OC(C)=O)c(OC(C)=O)c1)c1ccccc1 | 125% | 23%
77% | – | – | – | – | CC/C(=C(\c1ccccc1)c1ccc(OC(C)=O)c(OC(C)=O)c1)c1ccccc1 | 107% | 19%

Further lines, the compound ahead of its results:

SMILES | estrogenic effect [2] | inhibition [4] | inhibition [5] | inhibition [6] | inhibition [7] | T/C [1] | T/C [3]
CC/C(=C(\c1ccccc1)c1ccc(OC(C)=O)c(OC(C)=O)c1)c1ccc(OC(C)=O)cc1 | – | – | – | – | – | 113% | 40%
CC/C(=C(/c1ccccc1)c1ccc(OC(C)=O)c(OC(C)=O)c1)c1cccc(OC(C)=O)c1 | – | – | – | – | – | 103% | 35%
CC/C(=C(/c1ccccc1)c1ccc(OC(C)=O)c(OC(C)=O)c1)c1ccc(OC(C)=O)cc1 | – | – | – | – | – | 113% | 22%
CC/C(=C(\c1ccccc1)c1ccc(OC(C)=O)c(OC(C)=O)c1)c1cccc(OC(C)=O)c1 | – | – | – | – | – | 115% | 82%
CC/C(=C(\c1ccccc1)c1ccc(OC(C)=O)cc1)c1ccc(OC(C)=O)c(OC(C)=O)c1 | – | – | – | – | – | 195% | 1%
CC/C(=C(\c1ccccc1)c1ccc(OCCN(C)C)cc1)c1ccccc1 [TAMOXIFEN] | – | – | – | – | – | 92% | 10%
CCC(=C(c1ccc(OC(C)=O)c(OC(C)=O)c1)c1ccc(OC(C)=O)c(OC(C)=O)c1)c1ccccc1 | 13% | 54% | – | – | – | 107% | 134%
CC/C(=C(/c1ccccc1)c1ccc(OC(C)=O)cc1)c1ccc(OC(C)=O)c(OC(C)=O)c1 | – | – | – | – | – | 183% | 2%
